What all share (type): functional, Mus musculus
In experiment [1] the test system is P388. The experiment can be described thus: In vivo activity against P388 Lymphocytic Leukemia in CD2F1 mice at the dose of 12.5 mg/kg, activity expressed as % T/C. The gist of the method:
(§1)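 CD2F1 mice were inoculated with ascitic fluid holding ca. 10^6 P388 cells. Drug was given daily from 24 h after inoculation, from solutions or suspensions made fresh each day, some as a saline suspension. TDS is survivors/initial animals on day 5. BWD is body weight on day 5 minus day 1. %T/C compares median survival of treated and control mice.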

Experiment [2] relates to P388. The experiment can be described thus: In vivo activity against P388 Lymphocytic Leukemia in CD2F1 mice at the dose of 12.5 mg/kg, activity expressed as TDS; 4/4. Put shortly: as §1
For experiment [3], the system named is P388. Nature of the experiment: In vivo activity against P388 Lymphocytic Leukemia in CD2F1 mice at the dose of 25 mg/kg, activity expressed as TDS; 4/4. The gist of the method: as §1
Experiment [4] relates to P388. Nature of the experiment: In vivo activity against P388 Lymphocytic Leukemia in CD2F1 mice at the dose of 25 mg/kg, activity expressed as % T/C. The gist of the method: as §1
Experiment [5] relates to P388. The experiment can be described thus: In vivo activity against P388 Lymphocytic Leukemia in CD2F1 mice at the dose of 12.5 mg/kg, activity expressed as body weight difference. Put shortly: as §1
Experiment [6] relates to P388. The experiment can be described thus: In vivo activity against P388 Lymphocytic Leukemia in CD2F1 mice at the dose of 6.2 mg/kg, activity expressed as body weight difference. Put shortly:
as §1

Experiment [7] relates to P388. Nature of the experiment: In vivo activity against P388 Lymphocytic Leukemia in CD2F1 mice at the dose of 6.2 mg/kg, activity expressed as TDS; 4/4. Put shortly: as §1
Experiment [8] concerns P388. The experiment can be described thus: In vivo activity against P388 Lymphocytic Leukemia in CD2F1 mice at the dose of 6.2 mg/kg, activity expressed as % T/C. The gist of the method: as §1
For experiment [9], the system named is P388. The experiment can be described thus: In vivo activity against P388 Lymphocytic Leukemia in CD2F1 mice at the dose of 50 mg/kg, activity expressed as TDS; 0/4. Put shortly: as §1
Experiment [10] relates to P388. The experiment can be described thus: In vivo activity against P388 Lymphocytic Leukemia in CD2F1 mice at the dose of 25 mg/kg, activity expressed as body weight difference. Put shortly: as §1

In general, T/C refers to the ratio of treated to control. Regarding `CC(C)NC(=O)OCc1c(COC(=O)NC(C)C)c(-c2ccc(Cl)[n+](C)c2)n2c1CCC2.[I-]`, the T/C amounted to 102% in [1], 109% in [4] and 98% in [8]. Moreover, the TDS in [2] was determined as 4; in experiment [3], 4; in experiment [7], 4; in experiment [9], 0. In addition, the values for the BWD in [5], in experiment [6] and in experiment [10] were 0.1 g, -0.4 g and -1.1 g, respectively.

These data come from ChEMBL document CHEMBL1124794, “Synthesis, chemistry, and antineoplastic activity of alpha-halopyridinium salts: potential pyridone prodrugs of acylated vinylogous carbinolamine tumor inhibitors” (J Med Chem, 1990).
